According to ChEMBL document CHEMBL2062459, “Type 1 Phototherapeutic Agents. 2. Cancer Cell Viability and ESR Studies of Tricyclic Diarylamines” (ACS Med Chem Lett, 2012):

What follows are molecules tested on U-937 (assay: Cytotoxicity in UV-irradiated human U937 cells exposed to photosensitizer for 2 hrs before irradiation for 20 mins by WST-1 assay). Conditions: U-937, light or radiation study.
Type: functional, cell-based
Method in brief: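 Compounds were made up as 8 mM DMSO stocks and diluted into culture medium so that final DMSO on cells stayed below 0.5%. Cells were tested across a concentration range both in the dark and with light exposure. Values are the average of at least three independent runs.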

| SMILES | IC50 |
| --- | --- |
| c1ccc(C2c3ccccc3Nc3ccccc32)cc1 | 170 nM |
| c1ccc2c(c1)Cc1ccccc1N2 [ACRIDAN] | 680 nM |
| c1ccc2c(c1)[nH]c1ccccc12 [CARBAZOLE] | 5560 nM |
| C1=Cc2ccccc2Nc2ccccc21 [IMINOSTILBENE] | 2580 nM |
| c1ccc2c(c1)Nc1ccccc1S2 [PHENOTHIAZINE] | 1390 nM |
| c1ccc2c(c1)Nc1ccccc1O2 [PHENOXAZINE] | 14500 nM |
